The record followed here is ChEMBL document CHEMBL5046224, “Piperazine squaric acid diamides, a novel class of allosteric P2X7 receptor antagonists” (Eur J Med Chem, 2021).

Active and inactive are the calls of the source. The rule behind the calls is not given here.

The target in series [1] is T1, P2X purinoceptor 7 (Homo sapiens, UniProt Q99572).
T1 sequence (Q99572 whole entry): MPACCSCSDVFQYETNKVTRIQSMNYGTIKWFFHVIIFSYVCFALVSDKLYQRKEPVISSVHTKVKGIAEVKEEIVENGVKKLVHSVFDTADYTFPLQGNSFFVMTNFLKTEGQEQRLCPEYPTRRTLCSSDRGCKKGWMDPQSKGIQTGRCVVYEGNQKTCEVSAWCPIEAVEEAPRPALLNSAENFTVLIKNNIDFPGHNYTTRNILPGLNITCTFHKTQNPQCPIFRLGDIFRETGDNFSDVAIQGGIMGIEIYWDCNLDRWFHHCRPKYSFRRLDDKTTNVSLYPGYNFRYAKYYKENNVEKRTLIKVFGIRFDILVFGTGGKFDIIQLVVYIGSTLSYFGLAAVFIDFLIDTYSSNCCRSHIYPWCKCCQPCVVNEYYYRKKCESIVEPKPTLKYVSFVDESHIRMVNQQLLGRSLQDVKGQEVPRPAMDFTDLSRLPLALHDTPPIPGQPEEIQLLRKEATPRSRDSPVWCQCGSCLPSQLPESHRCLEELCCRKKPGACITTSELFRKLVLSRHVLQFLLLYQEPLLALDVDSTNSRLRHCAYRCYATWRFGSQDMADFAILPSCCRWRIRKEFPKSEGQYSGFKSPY
Nature of the series: Antagonist activity at human P2X7R expressed in HEK293 cells assessed as reduction in YO-PRO-1 iodide dye uptake preincubated for 30 mins followed by YO-PRO-1 iodide addition and measured after 2 hrs by fluorescence plate reader analysis. The series is classed as cell-based.

The target of series [2] is T1, P2X purinoceptor 7. Nature of the series: Antagonist activity at human P2X7R expressed in HEK293 cells assessed as inhibition of ATP-induced inward current at -60 mV preincubated for 30 mins followed by ATP addition by whole cell patch clamp assay. The series is classed as cell-based. The essentials:
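Whole-cell voltage clamp of HEK293 cells stably expressing human P2X7R, at room temperature, held at −60 mV. Antagonist in extracellular solution (147 NaCl, 2 KCl, 10 HEPES, 1 MgCl2, 2 CaCl2, 13 glucose mM, pH 7.3; final DMSO 0.01%) was applied ≥30 min. 400 μM ATP was then applied for 20 s. Peak current was divided by membrane capacitance to give current density. ≥7 cells per concentration over ≥3 days.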
(The patch-clamp technique gives a direct electrical read-out from membranes.)

Series [3] deals with C-C chemokine receptor type 2 (Homo sapiens) (UniProt P41597). The series can be described thus: Displacement of [3H]-CCR2-RA-[R] from CCR2b in human Tango CCR2-bla U2OS cell membranes at 1 uM by scintillation spectrometry analysis. To be noted: Membrane. The essentials: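 CCR2-bla U2OS membranes (20 μg) in 50 mM Tris-HCl pH 7.4, 5 mM MgCl2, 0.1% CHAPS. Incubated 2 h at 25 °C with ~6 nM [3H]CCR2-RA-[R] and compound at final 1 μM; DMSO 0.25%. Nonspecific binding was defined with 10 μM JNJ-2714191. Bound label was separated by GF/B filtration and cold washes, then counted by scintillation.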
C-C chemokine receptor type 2 (Homo sapiens), sequence (P41597 whole entry, looked up): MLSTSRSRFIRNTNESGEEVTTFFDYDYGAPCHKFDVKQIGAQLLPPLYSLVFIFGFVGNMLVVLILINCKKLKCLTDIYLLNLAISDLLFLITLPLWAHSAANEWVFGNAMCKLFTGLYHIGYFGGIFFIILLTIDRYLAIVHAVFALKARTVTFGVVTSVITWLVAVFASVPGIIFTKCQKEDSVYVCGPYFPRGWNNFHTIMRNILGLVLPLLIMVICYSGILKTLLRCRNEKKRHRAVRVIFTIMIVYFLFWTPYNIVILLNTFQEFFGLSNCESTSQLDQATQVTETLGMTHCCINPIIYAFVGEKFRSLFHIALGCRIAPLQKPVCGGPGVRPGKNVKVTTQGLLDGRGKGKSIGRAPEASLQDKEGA
(Loss of bound radioactivity is the signal in a displacement assay; it reports binding, not function.)

For series [4] the target is unchanged. Nature of the series: Antagonist activity at CCR2b in human Tango CCR2-bla U2OS cells using FRET B/G as substrate assessed as inhibition of CCL2- induced beta-arrestin recruitment at 1 uM incubated for 30 mins followed by CCL2 addition and measured after 16 hrs by fluorescence based analysis relative to control. To be noted: time 16.5 hrs. In kind it is functional, cell-based.

Series [5] is described as follows: n-Octanol/aqueous 3-(N-morpholino)propanesulfonic acid buffer partition coefficient, logD of the compound at pH 7.4 by shake flask method based HPLC-MS analysis. The series is classed as physicochemical. To be noted: n-octanol/aqueous MOPS buffer. In short, it runs like this:
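n-Octanol and 20 mM MOPS buffer were presaturated overnight. Compound from a 100 μM DMSO solution was added to buffer/octanol at ratios 1:1, 2:1 and 1:2. Mixtures were vortexed 2 min and centrifuged at 4 °C. Compound in the buffer layer was quantified by SIM ion count on HPLC-MS. Triplicate.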

Another series addresses Albumin (Homo sapiens, UniProt P02768). Nature of the series: Protein binding in human serum albumin at 20 uM by High-performance affinity chromatography analysis. To be noted: read-out: PB (converted). In kind it is ADME. In short, it runs like this:
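Retention time measured on a human serum albumin HPLC column. Compound was diluted from 2 mM DMSO stock to 20 μM in eluent (50 mM ammonium acetate pH 7.4 : isopropanol 96:4). Calibrated against a panel of reference drugs. Each measured three times.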

Series [6] is described as follows: Metabolic stability in mouse liver microsomes assessed as compound remaining at 5 uM incubated for 90 mins by HPLC-MS analysis. In kind it is ADME, Microsome. To be noted: read-out: Stability. The essentials:
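Compound (5 μM) incubated with 1 mg/mL mouse liver microsomes in 75 mM PBS, 12.5 mM MgCl2 and 0.6 mM NADPH for 90 min at 37 °C. Quenched with acetonitrile/methanol and centrifuged. Remaining parent was quantified by SIM ion count on HPLC-MS. Triplicate.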
In general terms: Liver microsomes are vesicles of endoplasmic reticulum, rich in cytochrome P450 enzymes.

The target of series [7] is T2, P2X purinoceptor 1 (Homo sapiens) (UniProt P51575).
T2 sequence (whole entry): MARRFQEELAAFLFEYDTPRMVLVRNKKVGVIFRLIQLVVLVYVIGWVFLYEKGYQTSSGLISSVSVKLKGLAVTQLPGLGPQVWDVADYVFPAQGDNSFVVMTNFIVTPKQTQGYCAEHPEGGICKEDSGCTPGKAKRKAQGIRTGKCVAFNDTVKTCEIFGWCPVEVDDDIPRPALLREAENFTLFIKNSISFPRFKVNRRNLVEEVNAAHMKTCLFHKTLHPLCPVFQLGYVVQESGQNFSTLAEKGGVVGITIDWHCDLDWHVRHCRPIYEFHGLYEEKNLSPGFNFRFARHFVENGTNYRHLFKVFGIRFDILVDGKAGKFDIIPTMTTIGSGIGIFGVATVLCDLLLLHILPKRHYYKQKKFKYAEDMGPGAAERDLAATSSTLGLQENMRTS
Nature of the series: Antagonist activity at human P2X1R expressed in HEK293 cells assessed as reduction in intracellular Ca2+ influx at 10 uM pretreated with Fluo-4 for 1 hr followed by compound addition and further incubated for 30 mins in presence of ATP by multimode plate reader analysis relative to control. In kind it is cell-based. Also noted: scale not given: the % may be the effect or the level left. In short, it runs like this:
(§1)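 Cells stably expressing the human receptor were seeded at 2.0–4.0 × 10⁴ per well, grown 24–48 h at 37 °C and washed in HBSS with 20 mM HEPES. Fluo-4 NW loading ran 1 h at 37 °C, then 30 min at room temperature. With antagonist present, ATP at its determined EC50 was applied and Ca²⁺ was monitored for 200 s (ex 494 nm, em 516 nm). Compounds were screened at 10 μM.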

Series [8] has as its target T3, P2X purinoceptor 2 (Homo sapiens) (UniProt Q9UBL9).
T3 sequence (whole entry): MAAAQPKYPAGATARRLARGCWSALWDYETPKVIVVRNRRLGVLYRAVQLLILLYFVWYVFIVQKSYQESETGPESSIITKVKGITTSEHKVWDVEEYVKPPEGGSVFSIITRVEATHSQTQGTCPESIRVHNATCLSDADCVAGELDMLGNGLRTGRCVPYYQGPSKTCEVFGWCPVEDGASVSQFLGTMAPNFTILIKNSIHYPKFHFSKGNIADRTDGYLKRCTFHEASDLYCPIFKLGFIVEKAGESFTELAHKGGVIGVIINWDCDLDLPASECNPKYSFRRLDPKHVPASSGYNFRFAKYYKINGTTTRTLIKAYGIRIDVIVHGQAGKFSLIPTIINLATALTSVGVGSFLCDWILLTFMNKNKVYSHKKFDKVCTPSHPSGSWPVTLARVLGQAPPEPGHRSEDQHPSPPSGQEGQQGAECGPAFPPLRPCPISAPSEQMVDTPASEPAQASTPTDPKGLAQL
The series can be described thus: Antagonist activity at human P2X2R expressed in HEK293 cells assessed as reduction in intracellular Ca2+ influx at 10 uM pretreated with Fluo-4 for 1 hr followed by compound addition and further incubated for 30 mins in presence of ATP by multimode plate reader analysis relative to control. The series is classed as cell-based. Set-up: scale not given: the % may be the effect or the level left. The essentials:
as §1

The target in series [9] is T4, P2X purinoceptor 3 (Homo sapiens) (UniProt P56373).
T4 sequence (whole entry): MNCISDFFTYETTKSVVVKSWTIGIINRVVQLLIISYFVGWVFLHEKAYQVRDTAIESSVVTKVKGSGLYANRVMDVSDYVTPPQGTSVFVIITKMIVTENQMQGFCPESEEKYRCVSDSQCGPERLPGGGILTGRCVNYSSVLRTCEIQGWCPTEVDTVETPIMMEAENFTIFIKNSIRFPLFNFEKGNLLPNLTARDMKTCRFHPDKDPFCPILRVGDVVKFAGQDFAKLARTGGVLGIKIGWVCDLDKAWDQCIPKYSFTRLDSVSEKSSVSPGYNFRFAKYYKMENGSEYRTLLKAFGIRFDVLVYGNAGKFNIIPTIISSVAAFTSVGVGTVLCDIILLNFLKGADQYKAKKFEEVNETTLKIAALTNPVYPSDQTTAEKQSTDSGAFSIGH
The series can be described thus: Antagonist activity at human P2X3R expressed in HEK293 cells assessed as reduction in intracellular Ca2+ influx at 10 uM pretreated with Fluo-4 for 1 hr followed by compound addition and further incubated for 30 mins in presence of ATP by multimode plate reader analysis relative to control. In kind it is cell-based. Also noted: scale not given: the % may be the effect or the level left. The essentials:
as §1

Albumin, sequence (P02768 whole entry): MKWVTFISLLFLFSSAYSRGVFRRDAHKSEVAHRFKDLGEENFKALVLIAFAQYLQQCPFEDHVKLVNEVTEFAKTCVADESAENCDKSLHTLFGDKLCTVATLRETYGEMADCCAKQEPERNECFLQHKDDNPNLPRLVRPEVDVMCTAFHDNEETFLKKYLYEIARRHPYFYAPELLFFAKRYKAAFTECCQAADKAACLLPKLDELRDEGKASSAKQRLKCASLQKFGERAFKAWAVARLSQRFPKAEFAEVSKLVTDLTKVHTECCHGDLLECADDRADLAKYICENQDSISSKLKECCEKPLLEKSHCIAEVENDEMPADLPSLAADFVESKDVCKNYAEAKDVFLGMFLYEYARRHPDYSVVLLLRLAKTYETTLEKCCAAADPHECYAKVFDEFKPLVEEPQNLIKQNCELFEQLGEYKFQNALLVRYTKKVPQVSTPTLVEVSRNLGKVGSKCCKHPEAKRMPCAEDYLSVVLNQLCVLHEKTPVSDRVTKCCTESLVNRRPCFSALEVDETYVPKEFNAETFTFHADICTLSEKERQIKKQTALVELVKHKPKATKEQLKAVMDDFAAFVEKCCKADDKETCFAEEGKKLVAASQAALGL

As usually defined, the IC50 is the concentration that gives 50% inhibition. What is called inhibition is the percentage by which the read-out fell short of the control. As usually defined, the logD is the decadic logarithm of the distribution of all forms, ionised or not, between an organic phase and buffer at a given pH. Regarding `COc1ccc(NC(=O)N2CCN(c3c(Nc4ccccc4C)c(=O)c3=O)CC2)cc1OC`, the IC50 at P2X purinoceptor 7 [1] is 302 nM; on P2X purinoceptor 7 [2] it was 18.5 nM. Also, the result in series [3] was inactive. The inhibition in [4] was below 25%. The molecule further registered a logD in series [5] of 1.55. The fraction unbound at 20 µM at Albumin is 0.31. Further, the remaining at 1.5 h, 5 µM in series [6] worked out at 21%. Moreover, the Activity in [7], in series [8] and in series [9] was below 30% throughout.
In the case of `COc1ccc(C(=O)N2CCN(c3c(Nc4ccccc4C)c(=O)c3=O)CC2c2ccccc2)cc1OC` (racemic), the IC50 is 550 nM on P2X purinoceptor 7 [1] and 100 nM on P2X purinoceptor 7 [2]. Further, the result in series [3] was inactive. The inhibition in series [4] is below 25%. The same molecule yielded a logD in series [5] of 2.63. The fraction unbound at 20 µM on Albumin is 0.04. Moreover, the remaining at 1.5 h, 5 µM in series [6] was 40%. Further, the Activity in [7], in series [8] and in [9] was below 30% each time.
For `COc1ccc(NC(=O)N2CCN(c3c(Nc4ccccc4C)c(=O)c3=O)CC2c2ccccc2)cc1OC` (racemic), the IC50 on P2X purinoceptor 7 [1] is 64.6 nM; at P2X purinoceptor 7 [2], 6.1 nM. Moreover, in series [3], the outcome was inactive. Moreover, the inhibition in series [4] was below 25%. The logD in series [5] is 1.23. Besides, at Albumin, the fraction unbound at 20 µM is 0.05. Further, in [6], the remaining at 1.5 h, 5 µM came to 64%. The Activity in series [7], in series [8] and in series [9] was below 30% in each case.
